Results from paper PMC11951139 (Journal of Agricultural and Food Chemistry, 2025).
Entries after “also recorded” stand apart in the source; their conditions may differ.

Tests used:
DmATG8a^K48A = experiment: MST binding to the DmATG8a K48A mutant; design: species or system Drosophila melanogaster; conditions: 25 °C
Summary of the method: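 K48A point mutant of DmATG8a made by site-directed mutagenesis in pET-32a. Expressed and purified as for wild type: E. coli BL21(DE3), His-tag affinity, TEV cleavage, desalting. Binding of the test indole assessed by microscale thermophoresis with fluorescently labelled protein.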

[1] = tested on: D. melanogaster adult flies; experiment: Insecticidal activity, combined gastric poisoning and contact method; type: in vivo, Drosophila melanogaster; conditions: for insecticidal activity: 500 μg/mL, adult flies, mortality after 24 h
Summary of the method: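 Adult fruit flies, about twenty 2-day-old per dish. Apple slices soaked 1 min in test solution, then placed in the Petri dish, combining ingestion and contact exposure. Triplicate per treatment, with water as negative and avermectin as positive control. Held at 24 ± 1 °C, 75 ± 5% RH, 16 h light:8 h dark. Mortality scored at 24 h by gently touching insects with a brush.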

DmATG8a = DmATG8a (Drosophila melanogaster, UniProt Q9W2S2); experiment: Microscale thermophoresis; type: binding; conditions: for Kd: Kd value (binding affinity with DmATG8a), MST, fluorescently labeled DmATG8a
DmATG8a, sequence (Q9W2S2 1-121): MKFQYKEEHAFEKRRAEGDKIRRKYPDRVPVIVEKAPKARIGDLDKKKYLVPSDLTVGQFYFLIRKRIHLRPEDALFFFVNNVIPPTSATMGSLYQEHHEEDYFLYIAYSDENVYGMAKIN
Summary of the method: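 Wild-type DmATG8a expressed from pET-32a in E. coli BL21(DE3), induced with 1 mM IPTG at 20 °C for 16 h. Purified by His-tag affinity, TEV tag removal and size exclusion in 20 mM Tris-HCl, 300 mM NaCl, pH 7.5. Protein labelled with RED-NHS dye. Test compounds and tryptophan run as 16-point dilutions from 0.06 to 2000 μM, 5 min in the dark, then MST on a Monolith NT.115.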

Structure (SMILES)	binding to DmATG8a^K48A (DmATG8a^K48A)	insecticidal activity [1] [%]	LC50 ([1]; Drosophila melanogaster, 24 h) [mg/L]	fold lower Kd than tryptophan (DmATG8a; Kd of 6-fluoroindole versus Kd of tryptophan)	Kd (DmATG8a) [µM]	mortality at 15 µg/mL ([1]; Drosophila melanogaster, 24 h) [%]
Fc1ccc2cc[nH]c2c1 [6-fluoroindole]	no affinity; also recorded: no binding	100	169	approximately 19 fold	3.54	–
CC[C@H](C)[C@H]1O[C@]2(C=C[C@@H]1C)C[C@@H]1C[C@@H](C/C=C(\C)[C@@H](O[C@H]3C[C@H](OC)[C@@H](O[C@H]4C[C@H](OC)[C@@H](O)[C@H](C)O4)[C@H](C)O3)[C@@H](C)/C=C/C=C3\CO[C@@H]4[C@H](O)C(C)=C[C@@H](C(=O)O1)[C@]34O)O2 [avermectin]	–	100	30.5	–	–	33
N[C@@H](Cc1c[nH]c2ccccc12)C(=O)O [tryptophan, reference compound]	–	–	–	–	67	–
